Active and inactive are the calls of the source. No cut-off for these calls is given here.

This is an account of results in ChEMBL document CHEMBL2434856, “Synthesis and in vitro and in vivo evaluation of antimalarial polyamines” (Eur J Med Chem, 2013).

Series [1] can be described thus: Selectivity index, ratio of IC50 for rat L6 cells to IC50 for erythrocytic stage of chloroquine and pyrimethamine-resistant Plasmodium falciparum K1. The class given is toxicity, cell-based. The following applies: read-out: Ratio IC50. In outline:
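Selectivity index calculated as the IC50 against rat L6 skeletal myoblasts divided by the IC50 against the erythrocytic stage of P. falciparum K1, both in µM. Chloroquine served as the positive control in the parasite assay. IC50 values are means of duplicate assays.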

In series [2] the test system is L6. The experiment in a line: Cytotoxicity against rat L6 cells. The class given is cell-based. In outline:
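Rat skeletal myoblast L6 cell line, tested alongside the P. falciparum K1 assay so that a selectivity index (IC50 L6 / IC50 Pf) could be derived. Read-out is IC50 in µM, reported as the mean of duplicate assays.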

In series [3] the test system is Plasmodium falciparum. The experiment in a line: Antimalarial activity against erythrocytic stage of chloroquine and pyrimethamine-resistant Plasmodium falciparum K1. The class given is functional, organism-based. An outline of the steps: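 P. falciparum K1 (chloroquine- and pyrimethamine-resistant), erythrocytic stage, growth inhibition read as IC50 in µM. Chloroquine served as the positive control. Values are means of duplicate assays.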

In series [4] the test system is Mus musculus. Description: Acute toxicity in NMRI mouse infected with GFP-transfected Plasmodium berghei ANKA at 100 mg/kg, ip. Type of series: organism-based. Further details: dose 100 mg/kg, route intraperitoneal. The settings on record: in vivo.
Series [5] concerns Plasmodium berghei. The experiment in a line: Antimalarial activity against GFP-transfected Plasmodium berghei ANKA infected in NMRI mouse assessed as reduction of parasitaemia at 20 mg/kg, ip qd for 4 days.
Series [6] has as its system Plasmodium berghei. Description: Antimalarial activity against GFP-transfected Plasmodium berghei ANKA infected in NMRI mouse assessed as increase of mean survival time at 20 mg/kg, ip qd for 4 days.
In series [7] the test system is Plasmodium berghei. The experiment in a line: Antimalarial activity against GFP-transfected Plasmodium berghei ANKA infected in NMRI mouse assessed as reduction of parasitaemia at 50 mg/kg, ip qd for 4 days.
For series [8], the system named is Mus musculus. Description: Acute toxicity in NMRI mouse infected with GFP-transfected Plasmodium berghei ANKA at 150 mg/kg, ip. Type of series: organism-based. Further details: dose 150 mg/kg, route intraperitoneal. The following applies: in vivo.
The test system of series [9] is Plasmodium berghei. Description: Antimalarial activity against GFP-transfected Plasmodium berghei ANKA infected in NMRI mouse assessed as increase of mean survival time at 50 mg/kg, ip qd for 4 days.
Series [10] deals with Plasmodium berghei. The experiment in a line: Antimalarial activity against GFP-transfected Plasmodium berghei ANKA infected in NMRI mouse assessed as increase of mean survival time at 30 mg/kg, ip qd for 4 days.
Series [11] concerns Plasmodium berghei. Description: Antimalarial activity against GFP-transfected Plasmodium berghei ANKA infected in NMRI mouse assessed as reduction of parasitaemia at 30 mg/kg, ip qd for 4 days. Further details: scale not given: the % may be the effect or the level left. The settings on record: route intraperitoneal.

For the compound `O=C(NCCCNCCCCCCCCCCCCNCCCNC(=O)c1ccccc1)c1ccccc1`, the selectivity ratio in series [1] is 43. Besides, the figures for the IC50 in series [2] and in [3] were 6.9 µM and 160 nM, respectively.

In the case of `COc1ccc(OC)c(CC(=O)NCCCN(CCCCCCCCN(CCCNC(=O)Cc2cc(OC)ccc2OC)C(=O)OC(C)(C)C)C(=O)OC(C)(C)C)c1`, in [1], the selectivity ratio was 40. The concentration for half-maximal inhibition (IC50) in series [2] is 1.9 µM; in series [3] it was 48 nM.

As to `COc1ccc(OC)c(CCC(=O)NCCCN(CCCCCCCCCCCCN(CCCNC(=O)CCc2cc(OC)ccc2OC)C(=O)OC(C)(C)C)C(=O)OC(C)(C)C)c1`, the selectivity ratio in [1] amounted to 13. For the same compound, the concentration for half-maximal inhibition (IC50) in series [2] was 2.3 µM; in series [3] it was 180 nM.

For the compound `COc1ccc(CCC(=O)NCCCNCCCCNCCCNC(=O)CCc2ccc(OC)c(OC)c2)cc1OC`, the selectivity ratio in series [1] came to 160. In addition, the 50% inhibitory concentration (IC50) was determined as 73 µM in series [2] and 460 nM in [3].

Turning to `COc1ccc(OC)c(CC(=O)NCCCNCCCCCCCCNCCCNC(=O)Cc2cc(OC)ccc2OC)c1`, the selectivity ratio in [1] was 5080. Moreover, the IC50 came out at 61 µM in series [2] and 12 nM in [3].

Take `CC(C)(C)OC(=O)N(CCCCCCCCCCCCN(CCCNC(=O)c1ccccc1)C(=O)OC(C)(C)C)CCCNC(=O)c1ccccc1`: in [1], the selectivity ratio is 52. Moreover, the IC50 in series [2] is 8.3 µM; in series [3] it was 160 nM.

Consider `O=C(Cc1ccccc1)NCCCNCCCCCCCCCCCCNCCCNC(=O)Cc1ccccc1`, for which the selectivity ratio in series [1] was 138. For the same compound, the IC50 in series [2] came to 22 µM; in series [3], 160 nM.

Consider `O=C(NCCCNCCCCNCCCNC(=O)c1ccccc1)c1ccccc1`, for which the selectivity ratio in series [1] was 200. Further, the IC50 in series [2] amounted to 89 µM; in series [3], 450 nM.

For the compound `CC(C)(C)OC(=O)N(CCCCCCCCCCCCN(CCCNC(=O)Cc1ccccc1)C(=O)OC(C)(C)C)CCCNC(=O)Cc1ccccc1`, the selectivity ratio in series [1] was found to be 32. In addition, the figures for the half-maximal inhibitory concentration (IC50) in [2] and in series [3] were 8.2 µM and 260 nM, respectively.

As to `COc1ccc(OC)c(C(=O)NCCCNCCCCNCCCNC(=O)c2cc(OC)ccc2OC)c1`, the selectivity ratio in series [1] stood at 81. The half-inhibitory concentration (IC50) in [2] was 75 µM; in series [3] it was 930 nM.

`CC(C)(C)OC(=O)N(CCCCCCCCCCCCN(CCCNC(=O)Cc1ccccc1O)C(=O)OC(C)(C)C)CCCNC(=O)Cc1ccccc1O`: the selectivity ratio in series [1] came out at 59. Also, the figures for the IC50 in series [2] and in [3] were 10 µM and 170 nM, respectively.

In the case of `COc1ccc(OC)c(CC(=O)NCCCN(CCCCCCCCCCCCN(CCCNC(=O)Cc2cc(OC)ccc2OC)C(=O)OC(C)(C)C)C(=O)OC(C)(C)C)c1`, the selectivity ratio in [1] was determined as 14. Moreover, the IC50 in series [2] is 2.2 µM; in series [3], 160 nM.

Turning to `CC(C)(C)OC(=O)N(CCCCCCCCCCCCN(CCCNC(=O)CCc1ccccc1)C(=O)OC(C)(C)C)CCCNC(=O)CCc1ccccc1`, the selectivity ratio in [1] came to 17. In addition, the concentration for half-maximal inhibition (IC50) stood at 4 µM in series [2] and 240 nM in [3].

As for `O=C(NCCCNCCCCNCCCNC(=O)c1ccccc1O)c1ccccc1O`, the selectivity ratio in series [1] was determined as 44. In addition, the half-inhibitory concentration (IC50) in series [2] worked out at 83 µM; in series [3] it was 1900 nM.

For the compound `O=C(Cc1ccccc1)NCCCNCCCCCCCCNCCCNC(=O)Cc1ccccc1`, the Activity entry in series [4] is reported as “Toxic”. Also, the selectivity ratio in [1] amounted to 4930. Besides, the outcome in series [5] and in series [6] was inactive. Besides, the IC50 in series [2] was determined as 74 µM; in series [3], 15 nM.

On to `COc1ccc(OC)c(C(=O)NCCCNCCCCCCCCCCCCNCCCNC(=O)c2cc(OC)ccc2OC)c1`, for which the selectivity ratio in [1] amounted to 5.6. The figures for the 50% inhibitory concentration (IC50) in series [2] and in series [3] were 2.2 µM and 390 nM, respectively.

For the compound `CC(C)(C)OC(=O)N(CCCCCCCCN(CCCNC(=O)Cc1ccccc1)C(=O)OC(C)(C)C)CCCNC(=O)Cc1ccccc1`, the selectivity ratio in series [1] came to 18. Also, the figures for the half-inhibitory concentration (IC50) in [2] and in series [3] were 8.6 µM and 470 nM, respectively.

As to `O=C(CCc1ccccc1)NCCCNCCCCNCCCNC(=O)CCc1ccccc1`, the selectivity ratio in series [1] turned out to be 910. The results for the IC50 in series [2] and in series [3] were 91 µM and 100 nM, respectively.

Consider `COc1ccc(CCC(=O)NCCCN(CCCCCCCCCCCCN(CCCNC(=O)CCc2ccc(OC)c(OC)c2)C(=O)OC(C)(C)C)C(=O)OC(C)(C)C)cc1OC`, for which the selectivity ratio in series [1] is 38. The IC50 in [2] worked out at 2.5 µM; in [3] it was 66 nM.

For `O=C(NCCCNCCCCCCCCCCCCNCCCNC(=O)c1ccccc1O)c1ccccc1O`, the selectivity ratio in series [1] was determined as 6.6. The 50% inhibitory concentration (IC50) in [2] turned out to be 2.5 µM; in [3], 380 nM.

Turning to `O=C(CCc1ccccc1O)NCCCNCCCCNCCCNC(=O)CCc1ccccc1O`, the selectivity ratio in series [1] stood at 5700. Also, the result in series [7] and in [9] was inactive. The concentration for half-maximal inhibition (IC50) was 86 µM in [2] and 15 nM in series [3]. In addition, the Activity entry in series [8] is “Non-toxic”.

In the case of `O=C(Cc1ccccc1O)NCCCNCCCCCCCCCCCCNCCCNC(=O)Cc1ccccc1O`, the selectivity ratio in [1] is 4880. For the same compound, the concentration for half-maximal inhibition (IC50) in series [2] came to 42 µM; in [3], 8.6 nM.

In the case of `COc1ccc(CC(=O)NCCCN(CCCCCCCCCCCCN(CCCNC(=O)Cc2ccc(OC)cc2)C(=O)OC(C)(C)C)C(=O)OC(C)(C)C)cc1`, the selectivity ratio in series [1] came out at 22. The half-inhibitory concentration (IC50) in [2] was determined as 4.7 µM; in series [3], 210 nM.

With `CC(C)(C)OC(=O)N(CCCCCCCCN(CCCNC(=O)Cc1ccccc1O)C(=O)OC(C)(C)C)CCCNC(=O)Cc1ccccc1O`, the selectivity ratio in series [1] was 22. Also, the IC50 in series [2] came to 16 µM; in series [3], 730 nM.

On to `CC(C)(C)OC(=O)N(CCCCCCCCCCCCN(CCCNC(=O)CCc1ccccc1O)C(=O)OC(C)(C)C)CCCNC(=O)CCc1ccccc1O`, for which the selectivity ratio in series [1] turned out to be 28. Besides, the IC50 in [2] stood at 3.6 µM; in [3], 130 nM.

`COc1ccc(OC)c(CC(=O)NCCCNCCCCCCCCCCCCNCCCNC(=O)Cc2cc(OC)ccc2OC)c1`: in series [1], the selectivity ratio was 121. Further, the IC50 in series [2] came to 23 µM; in series [3] it was 190 nM.

`COc1ccc(OC)c(CCC(=O)NCCCNCCCCNCCCNC(=O)CCc2cc(OC)ccc2OC)c1`: the selectivity ratio in [1] turned out to be 16200. In addition, the IC50 came out at 99 µM in [2] and 6.1 nM in series [3].

On to `COc1ccc(OC)c(C(=O)NCCCN(CCCCCCCCCCCCN(CCCNC(=O)c2cc(OC)ccc2OC)C(=O)OC(C)(C)C)C(=O)OC(C)(C)C)c1`, for which, in [1], the selectivity ratio came to 10. Besides, the 50% inhibitory concentration (IC50) in [2] was found to be 1.8 µM; in series [3], 180 nM.

As to `O=C(CCc1ccccc1O)NCCCNCCCCCCCCCCCCNCCCNC(=O)CCc1ccccc1O`, in series [1], the selectivity ratio was 6530. In addition, the IC50 in series [2] worked out at 62 µM; in [3], 9.5 nM.

Consider `O=C(CCc1ccccc1)NCCCNCCCCCCCCCCCCNCCCNC(=O)CCc1ccccc1`, for which the selectivity ratio in series [1] was determined as 95. The results for the IC50 in series [2] and in [3] were 6.9 µM and 73 nM, respectively.

In the case of `COc1ccccc1CC(=O)NCCCN(CCCCCCCCCCCCN(CCCNC(=O)Cc1ccccc1OC)C(=O)OC(C)(C)C)C(=O)OC(C)(C)C`, the selectivity ratio in series [1] came out at 5.9. Also, the IC50 came to 2.7 µM in series [2] and 460 nM in series [3].

As for `COc1ccccc1CC(=O)NCCCNCCCCCCCCCCCCNCCCNC(=O)Cc1ccccc1OC`, in series [1], the selectivity ratio stood at 269. The IC50 in [2] is 21 µM; in series [3], 78 nM.

In the case of `O=C(Cc1ccccc1O)NCCCNCCCCCCCCNCCCNC(=O)Cc1ccccc1O`, the selectivity ratio in [1] is 42300. The half-maximal inhibitory concentration (IC50) was determined as 55 µM in [2] and 1.3 nM in [3].

In the case of `COc1ccc(OC)c(CCC(=O)NCCCNCCCCCCCCCCCCNCCCNC(=O)CCc2cc(OC)ccc2OC)c1`, the selectivity ratio in series [1] is 59. For the same compound, the 50% inhibitory concentration (IC50) stood at 6.5 µM in series [2] and 110 nM in series [3].

As to `COc1ccc(CCC(=O)NCCCNCCCCCCCCCCCCNCCCNC(=O)CCc2ccc(OC)c(OC)c2)cc1OC`, the selectivity ratio in [1] was 803. In addition, the figures for the 50% inhibitory concentration (IC50) in series [2] and in series [3] were 57 µM and 71 nM, respectively.

Regarding `CC(C)(C)OC(=O)N(CCCCCCCCCCCCN(CCCNC(=O)c1ccccc1O)C(=O)OC(C)(C)C)CCCNC(=O)c1ccccc1O`, the selectivity ratio in series [1] worked out at 186. The IC50 in series [2] is 93 µM; in [3], 500 nM.

Turning to `O=C(Cc1ccccc1O)NCCCNCCCCNCCCNC(=O)Cc1ccccc1O`, the values for the Activity entry in series [8] and in series [11] were “Toxic” and 27.9%, respectively. Further, the result in [10] was inactive.

In the case of `COc1ccc(CC(=O)NCCCNCCCCCCCCCCCCNCCCNC(=O)Cc2ccc(OC)cc2)cc1`, the selectivity ratio in series [1] worked out at 95. The IC50 is 19 µM in series [2] and 200 nM in series [3].
